Measurements taken from ChEMBL document CHEMBL3421563, “Potent Irreversible Inhibitors of LasR Quorum Sensing in Pseudomonas aeruginosa” (ACS Med Chem Lett, 2015).
Activity calls are given as the source filed them. The calls are words filed in the database; no cut-off is given here.

How the values were obtained:
[1] = molecular target: T1, Transcriptional activator protein LasR (Pseudomonas aeruginosa (strain ATCC 15692 / PAO1 / 1C / PRS 101 / LMG12228)) (UniProt P25084); assay: Antagonist activity at Pseudomonas aeruginosa LasR expressed in Escherichia coli BL21 DE3 at 100 uM after 4 to 6 hrs by GFP reporter gene assay relative to Br-HSL
T1 sequence (whole entry): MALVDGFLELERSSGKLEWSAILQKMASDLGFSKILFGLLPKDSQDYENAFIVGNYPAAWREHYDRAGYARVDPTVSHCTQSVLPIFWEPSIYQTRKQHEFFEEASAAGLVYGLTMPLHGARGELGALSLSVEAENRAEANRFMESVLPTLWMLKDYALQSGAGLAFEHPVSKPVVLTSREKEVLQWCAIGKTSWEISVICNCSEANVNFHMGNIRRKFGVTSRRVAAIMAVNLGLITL
Procedure, shortened: (§1)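 GFP-based LasR antagonist bioassay. IC50 is the mean of triplicate runs, range as 95% confidence interval. Percent inhibition of GFP is measured at 100 μM relative to Br-HSL positive control, which is set at 100% inhibition.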

Pseudomonas aeruginosa [2] = assay: Effect on growth of Pseudomonas aeruginosa up to 200 uM; type: organism-based; details: in vivo
Procedure, shortened: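 Bacterial growth is monitored by OD600 at concentrations up to 200 μM.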

[3] = Antagonist activity at Pseudomonas aeruginosa LasR expressed in Escherichia coli BL21 DE3 after 4 to 6 hrs by GFP reporter gene assay; procedure, shortened: as §1
[4] = molecular target: T2, Transcriptional activator protein LasR (Pseudomonas aeruginosa (strain ATCC 15692 / PAO1 / 1C / PRS 101 / LMG12228), UniProt P25084); assay: Agonist activity at Pseudomonas aeruginosa LasR
T2 sequence (P25084 whole entry): T1 sequence (whole entry)

[5] = molecular target: T1, Transcriptional activator protein LasR (Pseudomonas aeruginosa (strain ATCC 15692 / PAO1 / 1C / PRS 101 / LMG12228)); assay: Non-competitive antagonist activity at Pseudomonas aeruginosa LasR expressed in Escherichia coli BL21 DE3 at 40 to 80 uM after 4 to 6 hrs by GFP reporter gene assay in presence of LasR agonist 3-oxo-C12HSL
Procedure, shortened: (§2)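 Competition format of the GFP LasR bioassay: antagonist held at a fixed concentration while a dose-response curve of native agonist 3-oxo-C12 HSL is run; the maximal activation and the curve are compared.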

[6] = molecular target: T1, Transcriptional activator protein LasR (Pseudomonas aeruginosa (strain ATCC 15692 / PAO1 / 1C / PRS 101 / LMG12228)); assay: Irreversible antagonist activity at Pseudomonas aeruginosa LasR expressed in Escherichia coli BL21 DE3 at 10 to 50 uM after 4 to 6 hrs by GFP reporter gene assay in presence of LasR agonist 3-oxo-C12HSL; procedure, shortened: as §2
[7] = molecular target: T2, Transcriptional activator protein LasR; assay: Agonist activity at Pseudomonas aeruginosa LasR expressed in Escherichia coli BL21 DE3 after 4 to 6 hrs by GFP reporter gene assay
[8] = molecular target: T1, Transcriptional activator protein LasR (Pseudomonas aeruginosa (strain ATCC 15692 / PAO1 / 1C / PRS 101 / LMG12228)); assay: Antagonist activity at LasR in Pseudomonas aeruginosa PA14 assessed as inhibition of static biofilm thickness grown in rich media at 12.5 to 25 uM after 36 hrs SYTO-9 nucleic acid staining-based confocal microscopic analysis
Pseudomonas aeruginosa [9] = assay: Effect on growth of Pseudomonas aeruginosa PA14 at 12.5 to 25 uM
Procedure, shortened: (§3)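 Growth of PAO1 and PA14 in the pyocyanin cultures is followed by cell density at A600.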

[10] = molecular target: T1, Transcriptional activator protein LasR (Pseudomonas aeruginosa (strain ATCC 15692 / PAO1 / 1C / PRS 101 / LMG12228)); assay: Irreversible antagonist activity at Pseudomonas aeruginosa LasR expressed in Escherichia coli BL21 DE3 at 10 to 100 uM after 4 to 6 hrs by GFP reporter gene assay in presence of LasR agonist 3-oxo-C12HSL; procedure, shortened: as §2
[11] = molecular target: T1, Transcriptional activator protein LasR (Pseudomonas aeruginosa (strain ATCC 15692 / PAO1 / 1C / PRS 101 / LMG12228)); assay: Antagonist activity at LasR in Pseudomonas aeruginosa PA14 assessed as decrease in pyocyanin level in cell-free supernatants after 12 hrs
Procedure, shortened: (§4)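 Cell-free supernatants from PAO1 or PA14 cultures. Pyocyanin is read directly as absorbance at 695 nm, in triplicate. Cell density is read at A600 in parallel.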

[12] = molecular target: T1, Transcriptional activator protein LasR (Pseudomonas aeruginosa (strain ATCC 15692 / PAO1 / 1C / PRS 101 / LMG12228)); assay: Antagonist activity at LasR in Pseudomonas aeruginosa PA14 assessed as decrease in pyocyanin level in extracted and acidified cell-free supernatants after 12 hrs
Procedure, shortened: (§5)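 Cell-free culture supernatants undergo a pyocyanin-selective extraction and acidification, then absorbance is read at 520 nm.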

Pseudomonas aeruginosa [13] = assay: Effect on growth of Pseudomonas aeruginosa PAO1 at 12.5 to 25 uM; type: organism-based; details: in vivo; procedure, shortened: as §3
[14] = molecular target: T1, Transcriptional activator protein LasR (Pseudomonas aeruginosa (strain ATCC 15692 / PAO1 / 1C / PRS 101 / LMG12228)); assay: Antagonist activity at LasR in Pseudomonas aeruginosa PAO1 assessed as decrease in pyocyanin level in extracted and acidified cell-free supernatants after 12 hrs; procedure, shortened: as §5
[15] = molecular target: T1, Transcriptional activator protein LasR (Pseudomonas aeruginosa (strain ATCC 15692 / PAO1 / 1C / PRS 101 / LMG12228)); assay: Antagonist activity at LasR in Pseudomonas aeruginosa PA14 assessed as inhibition of overall static biofilm morphology grown in rich media at 12.5 to 25 uM after 36 hrs SYTO-9 nucleic acid staining-based confocal microscopic analysis
[16] = molecular target: T1, Transcriptional activator protein LasR (Pseudomonas aeruginosa (strain ATCC 15692 / PAO1 / 1C / PRS 101 / LMG12228)); assay: Antagonist activity at LasR in Pseudomonas aeruginosa PA14 assessed as inhibition of static biofilm biomass grown in rich media at 12.5 to 25 uM after 36 hrs SYTO-9 nucleic acid staining-based confocal microscopic analysis
[17] = molecular target: T1, Transcriptional activator protein LasR (Pseudomonas aeruginosa (strain ATCC 15692 / PAO1 / 1C / PRS 101 / LMG12228)); assay: Antagonist activity at LasR in Pseudomonas aeruginosa PA14 assessed as inhibition of static biofilm formation after 48 hrs by crystal violet staining
Procedure, shortened: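 Static PA14 cultures; 48 h biofilms quantified by crystal violet staining, absorbance at 550 nm.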

[18] = molecular target: T1, Transcriptional activator protein LasR (Pseudomonas aeruginosa (strain ATCC 15692 / PAO1 / 1C / PRS 101 / LMG12228)); assay: Antagonist activity at LasR in Pseudomonas aeruginosa PA14 assessed as inhibition of static biofilm thickness grown in rich media after 36 hrs by SYTO-9 nucleic acid staining-based confocal microscopic analysis
Procedure, shortened: (§6)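 PA14 biofilms grown 36 h in Luria broth, stained with SYTO-9 and imaged by confocal fluorescence microscopy. Biomass and thickness are computed from the images. Images are taken in duplicate and imaging is repeated three times.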

[19] = molecular target: T1, Transcriptional activator protein LasR (Pseudomonas aeruginosa (strain ATCC 15692 / PAO1 / 1C / PRS 101 / LMG12228)); assay: Antagonist activity at LasR in Pseudomonas aeruginosa PAO1 assessed as decrease in pyocyanin level in cell-free supernatants after 12 hrs; procedure, shortened: as §4
[20] = molecular target: T1, Transcriptional activator protein LasR (Pseudomonas aeruginosa (strain ATCC 15692 / PAO1 / 1C / PRS 101 / LMG12228)); assay: Antagonist activity at LasR in Pseudomonas aeruginosa PA14 assessed as inhibition of overall static biofilm biomass grown in rich media after 36 hrs SYTO-9 nucleic acid staining-based confocal microscopic analysis; procedure, shortened: as §6

Row | Structure (SMILES) | inhibition [1] | IC50 [3] | also measured
1 | O=C(CCCN=C=S)Oc1c(Br)cc(Br)cc1CNC(=O)c1ccccc1[N+](=O)[O-] | 26% | > 200 µM | Activity (Pseudomonas aeruginosa [2]): Non-toxic
2 | O=C(Cc1cc(Br)cc(Br)c1OC(=O)CCCN1C(=O)C=CC1=O)Nc1ccccc1[N+](=O)[O-] | 30% | 78.1 µM | 
3 | O=C(Cc1ccc(Br)cc1)N[C@H]1CCOC1=O |  | 16.4 µM | 
4 | O=C(CCN1C(=O)C=CC1=O)Oc1c(Br)cc(Br)cc1CNC(=O)c1ccccc1[N+](=O)[O-] | 32% | 51.9 µM | 
5 | O=C(Oc1c(Br)cc(Br)cc1CNC(=O)c1ccccc1[N+](=O)[O-])c1ccccc1Cl |  |  | EC50 [4]: 0.028 µM
6 | O=C(Cc1cc(Br)cc(Br)c1OCCCCN=C=S)Nc1ccccc1[N+](=O)[O-] | 61% | 145 µM | Activity (Pseudomonas aeruginosa [2]): Non-toxic; inhibition [5]: Active
7 | O=C(CCl)NCC(=O)Oc1c(Br)cc(Br)cc1CC(=O)Nc1ccccc1[N+](=O)[O-] | 91% | 73.8 µM | 
8 | O=C(Cc1cc(Br)cc(Br)c1OC(=O)CN1C(=O)C=CC1=O)Nc1ccccc1[N+](=O)[O-] | 56% | 86.8 µM | 
9 | O=C(Cc1cc(Br)cc(Br)c1OC(=O)CCN1C(=O)C=CC1=O)Nc1ccccc1[N+](=O)[O-] | 98% | 3.6 µM | inhibition [6]: Active
10 | O=C(Cc1cc(Br)cc(Br)c1OC(=O)CCCN=C=S)Nc1ccccc1[N+](=O)[O-] | 69% | 148 µM | Activity (Pseudomonas aeruginosa [2]): Non-toxic
11 | O=C(CCl)NCCC(=O)Oc1c(Br)cc(Br)cc1CC(=O)Nc1ccccc1[N+](=O)[O-] | 79% | 99.5 µM | 
12 | O=C(Cc1cc(Br)cc(Br)c1OCCCN=C=S)Nc1ccccc1[N+](=O)[O-] | 55% | > 200 µM | Activity (Pseudomonas aeruginosa [2]): Non-toxic
13 | O=C(Cc1cc(Br)cc(Br)c1OC(=O)CCN1C(=O)CCC1=O)Nc1ccccc1[N+](=O)[O-] |  | > 100 µM | EC50 [7]: 0.0036 µM
14 | O=C(CCCN1C(=O)C=CC1=O)Oc1c(Br)cc(Br)cc1CNC(=O)c1ccccc1[N+](=O)[O-] | 101% | 1.5 µM | inhibition [8]: Active; Activity (Pseudomonas aeruginosa [9]): Non-toxic; inhibition [10]: Active; inhibition [11]: Dose-dependent effect; inhibition [12]: Dose-dependent effect; Activity (Pseudomonas aeruginosa [13]): Non-toxic; inhibition [14]: Dose-dependent effect; inhibition [15]: Active; inhibition [16]: Active; inhibition [17]: Dose-dependent effect; inhibition [18]: Dose-dependent effect; inhibition [19]: Dose-dependent effect; inhibition [20]: Dose-dependent effect
15 | O=C(CCCN1C(=O)CCC1=O)Oc1c(Br)cc(Br)cc1CNC(=O)c1ccccc1[N+](=O)[O-] |  | > 100 µM | EC50 [7]: 0.119 µM
